Holding throughout (assay type): ADME, organism-based
Data set [1] can be described thus: AUClast in normally fed BALB/c mouse at 10 mg/kg, im. The arrangement: time 0 - last, dose 10 mg/kg, route intramuscular. The following applies: plasma. An outline of the steps:
(§1)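 Male BALB/c mice, 6-8 weeks (25-30 g), fed or food-deprived 15 h with water available; tobramycin in physiologic solution given by gavage (50 mg/kg), or 10 mg/kg iv (tail vein) or im (hind leg) in fed mice. Groups of 3 per time point; submandibular blood at 0-180 min; plasma tobramycin by homogeneous enzyme immunoassay; noncompartmental PK analysis.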

A further data set concerns Mus musculus. Put plainly: Oral bioavailability in normally fed BALB/c mouse at 10 mg/kg, iv. The following applies: in vivo. An outline of the steps:
as §1

A short description of data set [2]: Tmax in 15 hrs fasted BALB/c mouse at 50 mg/kg, po. The arrangement: dose 50 mg/kg, route oral. The note with it: in vivo. An outline of the steps: as §1
A short description of data set [3]: Cmax in normally fed BALB/c mouse at 50 mg/kg, po. The following applies: in vivo. Further details: dose 50 mg/kg, route oral. Summed up:
as §1

Data set [4] in a line: Tmax in normally fed BALB/c mouse at 10 mg/kg, im. The arrangement: dose 10 mg/kg, route intramuscular. The following applies: in vivo. An outline of the steps:
as §1

Data set [5] can be described thus: Oral bioavailability in normally fed BALB/c mouse at 10 mg/kg, im. The following applies: in vivo, intramuscular. An outline of the steps: as §1
Data set [6] in a line: AUC (0 to infinity) in 15 hrs fasted BALB/c mouse at 50 mg/kg, po. Further details: time infinity, dose 50 mg/kg, route oral. The note with it: plasma. An outline of the steps: as §1
Data set [7] in a line: Half life in normally fed BALB/c mouse at 10 mg/kg, iv. Further details: dose 10 mg/kg, route intravenous. The note with it: in vivo. Summed up:
as §1

The nature of data set [8]: Half life in 15 hrs fasted BALB/c mouse at 50 mg/kg, po. The note with it: in vivo. Further details: dose 50 mg/kg, route oral. Summed up: as §1
Data set [9] in a line: AUClast in 15 hrs fasted BALB/c mouse at 50 mg/kg, po. Further details: time 0 - last, dose 50 mg/kg, route oral. The note with it: plasma. An outline of the steps:
as §1

Data set [10] is described as follows: AUC (0 to infinity) in normally fed BALB/c mouse at 50 mg/kg, po. Further details: time infinity, dose 50 mg/kg, route oral. The note with it: plasma. An outline of the steps:
as §1

Data set [11] in a line: Cmax in 15 hrs fasted BALB/c mouse at 50 mg/kg, po. The arrangement: dose 50 mg/kg, route oral. The following applies: in vivo. An outline of the steps: as §1
A short description of data set [12]: AUC (0 to infinity) in normally fed BALB/c mouse at 10 mg/kg, im. Further details: time infinity, dose 10 mg/kg, route intramuscular. The following applies: plasma. Summed up:
as §1

The nature of data set [13]: AUClast in normally fed BALB/c mouse at 50 mg/kg, po. The arrangement: time 0 - last, dose 50 mg/kg, route oral. The note with it: plasma. Summed up:
as §1

Data set [14] is described as follows: Tmax in normally fed BALB/c mouse at 10 mg/kg, iv. The arrangement: dose 10 mg/kg, route intravenous. The following applies: in vivo. An outline of the steps:
as §1

Data set [15] can be described thus: Oral bioavailability in 15 hrs fasted BALB/c mouse at 50 mg/kg, po. The note with it: in vivo. Summed up: as §1
Data set [16] in a line: Oral bioavailability in normally fed BALB/c mouse at 50 mg/kg, po. The note with it: in vivo. Summed up: as §1
The nature of data set [17]: Cmax in normally fed BALB/c mouse at 10 mg/kg, iv. Further details: dose 10 mg/kg, route intravenous. The note with it: in vivo. Summed up:
as §1

The nature of data set [18]: AUClast in normally fed BALB/c mouse at 10 mg/kg, iv. The note with it: plasma. The arrangement: time 0 - last, dose 10 mg/kg, route intravenous. Summed up:
as §1

A short description of data set [19]: Tmax in normally fed BALB/c mouse at 50 mg/kg, po. Further details: dose 50 mg/kg, route oral. The following applies: in vivo. Summed up:
as §1

A short description of data set [20]: Half life in normally fed BALB/c mouse at 50 mg/kg, po. Further details: dose 50 mg/kg, route oral. The following applies: in vivo. Summed up: as §1
Data set [21] in a line: AUC (0 to infinity) in normally fed BALB/c mouse at 10 mg/kg, iv. The arrangement: time infinity, dose 10 mg/kg, route intravenous. The note with it: plasma. Summed up: as §1
Data set [22] is described as follows: Cmax in normally fed BALB/c mouse at 10 mg/kg, im. Further details: dose 10 mg/kg, route intramuscular. The note with it: in vivo. Summed up:
as §1

The nature of data set [23]: Half life in normally fed BALB/c mouse at 10 mg/kg, im. The note with it: in vivo. The arrangement: dose 10 mg/kg, route intramuscular. An outline of the steps:
as §1

What is called AUC(0-t) is the area under the concentration-time curve up to a stated or last time point. In general, Tmax refers to the time from dosing to the highest level. By Cmax is commonly meant the highest concentration seen after dosing. Usually bioavailability stands for the share of a dose that reaches the circulation, judged against a reference dose that is usually intravenous. A higher bioavailability goes with good availability. As usually defined, the AUC(0-inf) is total exposure, with the tail of the curve extrapolated. A higher AUC(0-inf) goes with more exposure. In general, half-life refers to the time needed for the level to fall by half in the phase considered.

In the case of `NC[C@H]1O[C@H](O[C@H]2[C@H](O)[C@@H](O[C@H]3O[C@H](CO)[C@@H](O)[C@H](N)[C@H]3O)[C@H](N)C[C@@H]2N)[C@H](N)C[C@@H]1O` [TOBRAMYCIN], the AUC(0-t) is 11000 ng·h/mL in data set [1], 7060 ng·h/mL in [9], 274 ng·h/mL in data set [13] and 11400 ng·h/mL in data set [18]. Further, the F in the data set on Mus musculus was 100%. For the same molecule, the Tmax in data set [2] is 15 min; in [4] it was 15 min; in data set [14], 5 min; in data set [19] it was 15 min. Also, the highest concentration (Cmax) in data set [3] was determined as 330 ng/mL; in [11], 7800 ng/mL; in data set [17], 35300 ng/mL; in [22] it was 16500 ng/mL. The bioavailability in data set [5] is 96.5%; in data set [15], 12.4%; in data set [16], 0.48%. The AUC(0-inf) in data set [6] was 7300 ng·h/mL; in data set [10] it was 316 ng·h/mL; in [12], 11100 ng·h/mL; in [21], 11500 ng·h/mL. Moreover, the half-life in data set [7] is 20.3 min; in data set [8], 22 min; in data set [20], 41.6 min; in data set [23], 17.7 min.

Source of the values: ChEMBL document CHEMBL1255400, “Fasting increases tobramycin oral absorption in mice” (Antimicrob Agents Chemother, 2010).
